The results in this text go back to ChEMBL document CHEMBL1148318, “Synthesis and antibacterial activity of a novel class of 4'-substituted 16-membered ring macrolides derived from tylosin” (2004).

Holding throughout (type): functional
Test [1] deals with Haemophilus influenzae. Kind of test: In vitro antibacterial activity against ampicillin resistant Haemophilus influenzae 33929. In a few lines: (§1)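 MIC determined by agar dilution per NCCLS recommendations. Strains: S. pneumoniae 49619 (erythromycin-susceptible); S. pneumoniae 700904 and S. pyogenes 2912 (erm-encoded MLSB-resistant); S. pneumoniae 7701 and S. pyogenes 1323 (mef-encoded efflux-resistant); H. influenzae 33929 (ampicillin-resistant).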

Test [2] relates to Staphylococcus aureus. Kind of test: In vitro antibacterial activity against erythromycin susceptible Staphylococcus aureus 25923. The procedure, abridged:
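MIC by agar dilution following NCCLS recommendations; S. aureus 25923 is an erythromycin-susceptible strain.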

Test [3] relates to Streptococcus pneumoniae. Kind of test: In vitro antibacterial activity against efflex resistant Streptococcus pneumoniae 7701. The procedure, abridged: as §1
For test [4], the system named is Streptococcus pneumoniae. The test can be described thus: In vitro antibacterial activity against erythromycin susceptible Streptococcus pneumoniae 49619. The procedure, abridged: as §1
In test [5] the test system is Streptococcus pneumoniae. Kind of test: In vitro antibacterial activity against macrolide-lincosamide-streptogramin resistant Streptococcus pneumoniae 700904. The procedure, abridged:
as §1

In test [6] the test system is Streptococcus pyogenes. Kind of test: In vitro antibacterial activity against efflex resistant Streptococcus pyogenes 1323. In a few lines: as §1
The subject of test [7] is Streptococcus pyogenes. The test can be described thus: In vitro antibacterial activity against macrolide-lincosamide-streptogramin resistant Streptococcus pyogenes 2912. The procedure, abridged: as §1

Values after ≈ are worked out from the molar mass of the structure shown. A value given as a limit tells only on which side of the number the result lay.

As for `C=CCO[C@H]1[C@H](N(C)C)[C@@H](O)[C@H](O[C@H]2[C@@H](CC=O)C[C@@H](C)C(=O)/C=C/C(C)=C/[C@H](CO[C@@H]3O[C@H](C)[C@@H](O)[C@@H](OC)[C@H]3OC)[C@@H](CC)OC(=O)C[C@@H](O)[C@@H]2C)O[C@@H]1C`, the MIC in test [1] is 8 µg/mL (≈ 9.85 µM); in test [2] it was 1 µg/mL (≈ 1.23 µM); in test [3] it was 0.5 µg/mL (≈ 0.616 µM); in test [4], 0.5 µg/mL (≈ 0.616 µM); in test [5], greater than 64 µg/mL; in test [6], 0.125 µg/mL (≈ 0.154 µM). The MIC in test [7] worked out at 32 µg/mL (≈ 39.4 µM).
`CC[C@H]1OC(=O)C[C@@H](O)[C@H](C)[C@@H](O[C@@H]2O[C@H](C)[C@@H](OC/C=C/c3cnc4ccccc4c3)[C@H](N(C)C)[C@H]2O)[C@@H](CC=O)C[C@@H](C)C(=O)/C=C/C(C)=C/[C@@H]1CO[C@@H]1O[C@H](C)[C@@H](O)[C@@H](OC)[C@H]1OC`: the MIC was 4 µg/mL (≈ 4.26 µM) in test [1]; 0.5 µg/mL (≈ 0.532 µM) in test [2]; 0.0625 µg/mL (≈ 0.0665 µM) in test [3]; 0.0625 µg/mL (≈ 0.0665 µM) in test [4]; 1 µg/mL (≈ 1.06 µM) in test [5]; 0.0625 µg/mL (≈ 0.0665 µM) in test [6]. In test [7], this molecule gave an MIC of 8 µg/mL (≈ 8.52 µM).
Regarding `CC[C@H]1OC(=O)[C@H](C)[C@@H](O[C@H]2C[C@@](C)(OC)[C@@H](O)[C@H](C)O2)[C@H](C)[C@@H](O[C@@H]2O[C@H](C)C[C@H](N(C)C)[C@H]2O)[C@](C)(O)C[C@@H](C)C(=O)[C@H](C)[C@@H](O)[C@]1(C)O` [ERYTHROMYCIN], the MIC in test [1] is 4 µg/mL (≈ 5.45 µM); in test [2] it was 0.5 µg/mL (≈ 0.681 µM); in test [3], 8 µg/mL (≈ 10.9 µM); in test [4] it was 0.06 µg/mL (≈ 0.0818 µM); in test [5], greater than 64 µg/mL; in test [6] it was 16 µg/mL (≈ 21.8 µM). Besides, the MIC in test [7] is greater than 64 µg/mL.
With `CC[C@H]1OC(=O)C[C@@H](O)[C@H](C)[C@@H](O[C@@H]2O[C@H](C)[C@@H](O/C=C\Cc3cnc4ccccc4c3)[C@H](N(C)C)[C@H]2O)[C@@H](CC=O)C[C@@H](C)C(=O)/C=C/C(C)=C/[C@@H]1CO[C@@H]1O[C@H](C)[C@@H](O)[C@@H](OC)[C@H]1OC`, the MIC in test [1] is 4 µg/mL (≈ 4.26 µM); in test [2], 0.5 µg/mL (≈ 0.532 µM); in test [3] it was 0.0625 µg/mL (≈ 0.0665 µM); in test [4] it was 0.0625 µg/mL (≈ 0.0665 µM); in test [5] it was 0.5 µg/mL (≈ 0.532 µM); in test [6], 0.0625 µg/mL (≈ 0.0665 µM). The molecule also yielded an MIC in test [7] of 16 µg/mL (≈ 17 µM).
With `CC[C@H]1OC(=O)C[C@@H](O)[C@H](C)[C@@H](O[C@@H]2O[C@H](C)[C@@H](O[C@H]3C[C@@](C)(O)[C@@H](O)[C@H](C)O3)[C@H](N(C)C)[C@H]2O)[C@@H](CC=O)C[C@@H](C)C(=O)/C=C/C(C)=C/[C@@H]1CO[C@@H]1O[C@H](C)[C@@H](O)[C@@H](OC)[C@H]1OC` [TYLOSIN], the MIC was 8 µg/mL (≈ 8.73 µM) in test [1]; 2 µg/mL (≈ 2.18 µM) in test [2]; 0.25 µg/mL (≈ 0.273 µM) in test [3]; 0.25 µg/mL (≈ 0.273 µM) in test [4]; 64 µg/mL (≈ 69.9 µM) in test [5]; 0.25 µg/mL (≈ 0.273 µM) in test [6]. In addition, in test [7], the MIC was greater than 64 µg/mL.
In the case of `CC[C@H]1OC(=O)C[C@@H](O)[C@H](C)[C@@H](O[C@@H]2O[C@H](C)[C@@H](OC(=O)NCCc3ccccc3)[C@H](N(C)C)[C@H]2O)[C@@H](CC=O)C[C@@H](C)C(=O)/C=C/C(C)=C/[C@@H]1CO[C@@H]1O[C@H](C)[C@@H](O)[C@@H](OC)[C@H]1OC`, the MIC is 16 µg/mL (≈ 17.4 µM) in test [1]; 2 µg/mL (≈ 2.18 µM) in test [2]; 2 µg/mL (≈ 2.18 µM) in test [3]; 1 µg/mL (≈ 1.09 µM) in test [4]; greater than 64 µg/mL in test [5]; 0.25 µg/mL (≈ 0.272 µM) in test [6]. This molecule also gave an MIC in test [7] greater than 64 µg/mL.
